According to ChEMBL document CHEMBL2401632, “New bioactive dihydrofuranocoumarins from the roots of the Tunisian Ferula lutea (Poir.) Maire” (Bioorg Med Chem Lett, 2013):
Converted amounts (≈) assume the structure as drawn.

Columns and labels:
HCT-116 = experiment: Cytotoxicity against human HCT116 cells after 96 hrs by MTT assay; assay type: functional, cell-based; details: HCT-116, 96 h
Procedure, shortened: (§1)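 Cells were seeded at 5000 or 10,000 per well and exposed to medium with various sample concentrations for 96 h, with 0.1% DMSO as vehicle control. MTT (5 mg/mL in PBS) was then added for 4 h at 37 °C, 5% CO2. Formazan was dissolved in DMSO and read at OD 570 nm.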

Acetylcholinesterase = Acetylcholinesterase (Homo sapiens, UniProt P22303); experiment: Inhibition of acetylcholinesterase (unknown origin) using acetylcholine iodide as substrate preincubated for 15 mins prior to substrate addition by spectrophotometric analysis
HT-29 = experiment: Cytotoxicity against human HT-29 cells after 96 hrs by MTT assay; assay type: functional, cell-based; details: HT-29, 96 h
Procedure, shortened: as §1, with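 “nm. IC50 is the concentration giving 50% toxicity; duplicate tests, mean ± SD (n = 2).” for “nm.”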

K562 = experiment: Cytotoxicity against human K562 cells after 96 hrs by MTT assay; assay type: functional, cell-based; details: K562, 96 h
[1] = tested on: Radical scavenging activity; experiment: Antioxidant activity assessed as DPPH free radical scavenging activity by spectrophotometric analysis; assay type: functional
MT4 = experiment: Cytotoxicity against human MT4 cells after 96 hrs by MTT assay; assay type: functional, cell-based; details: MT4, 96 h
[2] = Antioxidant activity assessed as ABTS radical scavenging activity after 10 mins by spectrophotometric analysis; assay type: functional
Procedure, shortened: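 ABTS radical cation was made from 7 mM ABTS in water plus potassium persulfate (2.45 mM final), left 12 h in the dark at room temperature, then diluted in methanol to A734 0.706 ± 0.009. 1 mL of this was mixed with 1 mL of methanolic sample at several concentrations. […] Run in triplicate with a BHT positive control.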

[3] = Antioxidant activity assessed as superoxide radical scavenging activity after 2 mins by NBT reduction assay; assay type: functional
Procedure, shortened: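 The 1 mL reaction held 20 mM phosphate buffer pH 7.4, NADH 73 µM, NBT 50 µM, PMS 15 µM and sample at several concentrations. After 2 min at ambient temperature, formazan was read at A562 against a blank. % scavenging was taken vs control. Done three times, with BHT as comparator.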

[4] = Antioxidant activity assessed as H2O2 scavenging activity by NBT reduction assay; assay type: functional
Procedure, shortened: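 H2O2 at 43 mM was prepared in 0.1 M phosphate buffer, pH 7.4. 100 µL of test solution was added along with NADH (73 µM), NBT (50 µM) and PMS (15 µM), 500 µL each. Percent H2O2 scavenged = [(Acontrol − Asample)/Acontrol] × 100.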

[5] = tested on: Radical scavenging activity; experiment: Antioxidant activity assessed as DPPH free radical scavenging activity after 30 mins by spectrophotometric analysis; assay type: functional
Procedure, shortened: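 Daily methanolic DPPH solution was adjusted to A517 = 1.1. Methanolic sample at several concentrations was added to 1 mL, incubated 30 min at 37 °C, then A517 was read. Scavenging % = [(Acontrol − Asample)/Acontrol] × 100. Run in triplicate with BHT as positive control.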

[6] = Cytotoxicity against human MES-SA/Dx5 cells after 96 hrs by MTT assay; assay type: functional, cell-based; details: MES-SA/Dx5, 96 h
PANC-1 = experiment: Cytotoxicity against human PANC1 cells after 96 hrs by MTT assay; assay type: functional, cell-based; details: PANC-1, 96 h
AGS = experiment: Cytotoxicity against human AGS cells after 96 hrs by MTT assay; assay type: functional, cell-based
[7] = Antioxidant activity assessed as superoxide radical scavenging activity measured every 30 seconds for 5 mins by spectrophotometric analysis; assay type: functional
[8] = Antioxidant activity assessed as ABTS radical scavenging activity after 6 mins by spectrophotometric analysis; assay type: functional
[9] = Antioxidant activity assessed as hydroxyl radical scavenging activity after 20 mins by spectrophotometric analysis; assay type: functional

Sequence of Acetylcholinesterase (P22303 whole entry): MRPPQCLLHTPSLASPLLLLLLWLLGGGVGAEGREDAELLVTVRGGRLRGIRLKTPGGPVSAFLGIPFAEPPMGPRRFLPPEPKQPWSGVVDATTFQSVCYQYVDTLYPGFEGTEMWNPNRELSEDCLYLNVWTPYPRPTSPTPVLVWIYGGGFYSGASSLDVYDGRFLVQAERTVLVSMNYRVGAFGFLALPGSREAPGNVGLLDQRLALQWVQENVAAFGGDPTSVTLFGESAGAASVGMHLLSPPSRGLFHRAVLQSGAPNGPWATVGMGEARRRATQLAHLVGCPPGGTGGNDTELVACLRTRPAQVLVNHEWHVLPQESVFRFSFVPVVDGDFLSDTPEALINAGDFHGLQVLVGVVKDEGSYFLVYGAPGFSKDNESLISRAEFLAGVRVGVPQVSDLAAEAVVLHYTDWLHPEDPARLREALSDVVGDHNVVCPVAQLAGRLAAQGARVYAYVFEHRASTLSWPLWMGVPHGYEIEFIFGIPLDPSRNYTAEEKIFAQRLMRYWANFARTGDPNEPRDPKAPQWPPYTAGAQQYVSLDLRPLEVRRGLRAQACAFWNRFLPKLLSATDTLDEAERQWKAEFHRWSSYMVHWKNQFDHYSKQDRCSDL

Row | Structure (SMILES) | IC50 (HCT-116) [µM] | IC50 (Acetylcholinesterase) [µM] | IC50 (HT-29) [µM] | other results
1 | C/C=C(\C)C(=O)OC(C)(C)[C@@H]1Cc2cc3ccc(=O)oc3cc2O1 | 7.6 | > 100 | 0.93 | 
2 | O=c1ccc2cc3ccoc3cc2o1 [PSORALEN] | 45.6 | 6.48 | 41.7 | IC50 (K562): 131 µM
3 | O=c1ccc2ccc(O)cc2o1 [UMBELLIFERONE] | 8.05 |  | 4.35 | IC50 [1]: 36.1 µg/mL (≈ 223 µM); IC50 (MT4): 2340 µM
4 | Cc1cc(C(C)(C)C)c(O)c(C(C)(C)C)c1 [BUTYLATED HYDROXYTOLUENE] |  |  |  | IC50 [2]: 6.85 µM; IC50 [3]: 7.26 µM; IC50 [4]: 6.38 µM; IC50 ([5]; read-out: IC50): 9.02 µM
5 | CC(C)=CC(=O)OC(C)(C)[C@@H]1Cc2cc3ccc(=O)oc3cc2O1 [(-)-PRANTSCHIMGIN] | 15 | > 100 | 5.2 | IC50 [6]: 3.1 µM
6 | CC(=O)O[C@H]1C(=O)[C@@]2(C)[C@H]([C@H](OC(=O)c3ccccc3)[C@]3(O)C[C@H](OC(=O)[C@H](O)[C@@H](NC(=O)c4ccccc4)c4ccccc4)C(C)=C1C3(C)C)[C@]1(OC(C)=O)CO[C@@H]1C[C@@H]2O [PACLITAXEL] |  |  | 0.00198 | 
7 | COc1c2occc2cc2ccc(=O)oc12 [METHOXSALEN] | > 100 | 0.76 | > 100 | IC50 (PANC-1): 83.3 µM
8 | O=C(O)/C=C/c1ccc(O)c(O)c1 [CAFFEIC ACID] | 29.7 | > 100 | 27.2 | IC50 (AGS): 129 µM; IC50 [7]: 0.38 µg/mL (≈ 2.11 µM); IC50 [8]: 0.57 µg/mL (≈ 3.16 µM); IC50 [9]: 0.37 µg/mL (≈ 2.05 µM); IC50 [5]: 0.39 µg/mL
